Data taken from ChEMBL document CHEMBL5724801, “EUbOPEN Chemogenomics Library - Multiplex” (2024).
Where “and” joins values, the source holds several entries; their conditions need not be identical. Equal entries are not always repeated.

Test system: Fibroblast
Test: Multiplex assay against human fibroblast
Assay type: toxicity, cell-based
Procedure, shortened: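 At seeding, live cells were stained with Hoechst33342, BioTracker Green Microtubule Cytoskeleton Dye, MitoTracker Red and Annexin V Alexa Fluor 680. After compound addition they were imaged on a CQ1 microscope at 37°C and 5% CO2, and CellPathfinder machine-learning gating sorted them into Hoechst high-intensity objects or normal cells, with normal cells further split into healthy, pyknosed or fragmented nuclei and pyknosed cells into mitotic or apoptotic. Tubulin, mitochondrial-mass and membrane-permeability phenotypes are given as per cents of cells with healthy nuclei.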

[1] = 12 h, 1 µM, compound concentration 1 uM
[2] = 12 h, 10 µM, compound concentration 10 uM
[3] = 24 h, 1 µM, compound concentration 1 uM
[4] = 24 h, 10 µM, compound concentration 10 uM
[5] = 48 h, 1 µM, compound concentration 1 uM
[6] = 48 h, 10 µM, compound concentration 10 uM

In the case of `CN(C)Cc1cccc(NC(=C2C(=O)Nc3cc(C(=O)N(C)C)ccc32)c2ccccc2)c1`, the “Population Fragmented Nuclei (%)” value [1] is reported as 12.28% and 5.26%, the “Population Healthy Nuclei (%)” value [1] is reported as 63.16% and 78.47% and the “Population Hoechst High Intensity Objects (%)” value [1] is reported as 0%. The “Population Membrane Permeable-Phenotype (%)” value [1] was 4.17% and 9.15%, the “Population Mitochondria Different-Phenotype (%)” value [1] was 12.5% and 7.93% and the “Population Mitotic Cells (%)” value [1] was 91.07% and 67.65%. The “Population Normal (%)” value [1] was 100%, the “Population Pyknosed Nuclei (%)” value [1] was 24.56% and 16.27% and the “Population Tubulin-Different-Phenotype (%)” value [1] was 20.14% and 25%. For the same compound, the “Total Cell Count” value [1] was 228 and 209, the “Population Apoptotic (%)” value [2] was 15.09% and 31.43% and the “Population Fragmented Nuclei (%)” value [2] was 12.72% and 8.65%. For the same compound, the “Population Healthy Nuclei (%)” value [2] was 64.04% and 80.13%, the “Population Hoechst High Intensity Objects (%)” value [2] was 0% and the “Population Membrane Permeable-Phenotype (%)” value [2] was 8.22% and 6.4%. The “Population Mitochondria Different-Phenotype (%)” value [2] was 23.97% and 16.8%, the “Population Mitotic Cells (%)” value [2] was 84.91% and 68.57% and the “Population Normal (%)” value [2] was 100%. The “Population Pyknosed Nuclei (%)” value [2] was 23.25% and 11.22%, the “Population Tubulin-Different-Phenotype (%)” value [2] was 54.79% and 75.6% and the “Total Cell Count” value [2] was 228 and 312. The “Population Fragmented Nuclei (%)” value [3] was 10.42% and 4.72%, the “Population Healthy Nuclei (%)” value [3] was 77.5% and 83.96% and the “Population Hoechst High Intensity Objects (%)” value [3] was 0%. For the same compound, the “Population Membrane Permeable-Phenotype (%)” value [3] was 1.08% and 2.81%, the “Population Mitochondria Different-Phenotype (%)” value [3] was 4.84% and 10.11% and the “Population Mitotic Cells (%)” value [3] was 93.1% and 75%. The “Population Normal (%)” value [3] was 100%, the “Population Pyknosed Nuclei (%)” value [3] was 12.08% and 11.32% and the “Population Tubulin-Different-Phenotype (%)” value [3] was 11.29% and 23.03%. The “Total Cell Count” value [3] was 240 and 212, the “Population Apoptotic (%)” value [4] was 13.33% and 25% and the “Population Healthy Nuclei (%)” value [4] was 66.94% and 85.67%. The “Population Hoechst High Intensity Objects (%)” value [4] was 0%, the “Population Membrane Permeable-Phenotype (%)” value [4] was 8.43% and 2.18% and the “Population Mitochondria Different-Phenotype (%)” value [4] was 24.7% and 21.82%. The “Population Mitotic Cells (%)” value [4] was 86.67% and 75%, the “Population Normal (%)” value [4] was 100% and the “Population Pyknosed Nuclei (%)” value [4] was 18.15% and 9.97%. The “Population Tubulin-Different-Phenotype (%)” value [4] was 63.25% and 79.64%, the “Total Cell Count” value [4] was 248 and 321 and the “Population Apoptotic (%)” value [5] was 26.67% and 31.25%. For the same compound, the “Population Fragmented Nuclei (%)” value [5] was 11.31% and 7.86%, the “Population Healthy Nuclei (%)” value [5] was 83.21% and 85.15% and the “Population Hoechst High Intensity Objects (%)” value [5] was 0%. For the same compound, the “Population Membrane Permeable-Phenotype (%)” value [5] was 0.88% and 7.18%, the “Population Mitotic Cells (%)” value [5] was 73.33% and 68.75% and the “Population Normal (%)” value [5] was 100%. For the same compound, the “Population Pyknosed Nuclei (%)” value [5] was 5.47% and 6.99%, the “Population Tubulin-Different-Phenotype (%)” value [5] was 7.46% and 16.92% and the “Total Cell Count” value [5] was 274 and 229. For the same compound, the “Population Apoptotic (%)” value [6] was 33.33% and 64.71%, the “Population Fragmented Nuclei (%)” value [6] was 14.48% and 6.69% and the “Population Healthy Nuclei (%)” value [6] was 77.44% and 87.9%. For the same compound, the “Population Hoechst High Intensity Objects (%)” value [6] was 0%, the “Population Membrane Permeable-Phenotype (%)” value [6] was 1.3% and 2.9% and the “Population Mitochondria Different-Phenotype (%)” value [6] was 11.3% and 9.42%. For the same compound, the “Population Mitotic Cells (%)” value [6] was 66.67% and 35.29%, the “Population Normal (%)” value [6] was 100% and the “Population Pyknosed Nuclei (%)” value [6] was 8.08% and 5.41%. For the same compound, the “Population Tubulin-Different-Phenotype (%)” value [6] was 43.48% and 85.14% and the “Total Cell Count” value [6] was 297 and 314.
With `O=C(Nc1cc(C(F)(F)F)ccc1N1CCCCC1)c1ccncc1` the “Population Fragmented Nuclei (%)” value [1] was 13.9% and 8.06%, the “Population Healthy Nuclei (%)” value [1] was 57.22% and 74.41% and the “Population Hoechst High Intensity Objects (%)” value [1] was 0%. For the same compound, the “Population Membrane Permeable-Phenotype (%)” value [1] was 1.87% and 1.91%, the “Population Mitochondria Different-Phenotype (%)” value [1] was 6.54% and 10.83% and the “Population Mitotic Cells (%)” value [1] was 92.59% and 75.68%. The “Population Normal (%)” value [1] was 100%, the “Population Pyknosed Nuclei (%)” value [1] was 28.88% and 17.54% and the “Population Tubulin-Different-Phenotype (%)” value [1] was 13.08% and 22.93%. For the same compound, the “Total Cell Count” value [1] was 187 and 211, the “Population Apoptotic (%)” value [2] was 17.46% and 11.48% and the “Population Fragmented Nuclei (%)” value [2] was 7.6% and 3.1%. The “Population Healthy Nuclei (%)” value [2] was 55.56% and 69.91%, the “Population Hoechst High Intensity Objects (%)” value [2] was 0% and the “Population Membrane Permeable-Phenotype (%)” value [2] was 9.47% and 6.96%. For the same compound, the “Population Mitochondria Different-Phenotype (%)” value [2] was 26.32% and 21.52%, the “Population Mitotic Cells (%)” value [2] was 82.54% and 88.52% and the “Population Normal (%)” value [2] was 100%. For the same compound, the “Population Pyknosed Nuclei (%)” value [2] was 36.84% and 26.99%, the “Population Tubulin-Different-Phenotype (%)” value [2] was 35.79% and 71.52% and the “Total Cell Count” value [2] was 171 and 226. The “Population Apoptotic (%)” value [3] was 11.76% and 28.57%, the “Population Fragmented Nuclei (%)” value [3] was 9.18% and 7.73% and the “Population Healthy Nuclei (%)” value [3] was 74.4% and 82.13%. The “Population Hoechst High Intensity Objects (%)” value [3] was 0%, the “Population Membrane Permeable-Phenotype (%)” value [3] was 4.55% and 4.12% and the “Population Mitochondria Different-Phenotype (%)” value [3] was 4.55% and 8.82%. For the same compound, the “Population Mitotic Cells (%)” value [3] was 88.24% and 71.43%, the “Population Normal (%)” value [3] was 100% and the “Population Pyknosed Nuclei (%)” value [3] was 16.43% and 10.14%. For the same compound, the “Population Tubulin-Different-Phenotype (%)” value [3] was 16.23% and 21.76%, the “Total Cell Count” value [3] was 207 and the “Population Apoptotic (%)” value [4] was 20.83% and 16.98%. For the same compound, the “Population Fragmented Nuclei (%)” value [4] was 6.81% and 3.07%, the “Population Healthy Nuclei (%)” value [4] was 68.06% and 73.68% and the “Population Hoechst High Intensity Objects (%)” value [4] was 0%. The “Population Membrane Permeable-Phenotype (%)” value [4] was 5.38% and 5.95%, the “Population Mitochondria Different-Phenotype (%)” value [4] was 30.77% and 20.24% and the “Population Mitotic Cells (%)” value [4] was 79.17% and 83.02%. For the same compound, the “Population Normal (%)” value [4] was 100%, the “Population Pyknosed Nuclei (%)” value [4] was 25.13% and 23.25% and the “Population Tubulin-Different-Phenotype (%)” value [4] was 53.08% and 70.24%. The “Total Cell Count” value [4] was 191 and 228, the “Population Apoptotic (%)” value [5] was 11.11% and 10% and the “Population Fragmented Nuclei (%)” value [5] was 14.08% and 11%. The “Population Healthy Nuclei (%)” value [5] was 81.69% and 84.21%, the “Population Hoechst High Intensity Objects (%)” value [5] was 0% and the “Population Membrane Permeable-Phenotype (%)” value [5] was 1.72% and 2.84%. The “Population Mitochondria Different-Phenotype (%)” value [5] was 8.62% and 5.11%, the “Population Mitotic Cells (%)” value [5] was 88.89% and 90% and the “Population Normal (%)” value [5] was 100%. The “Population Pyknosed Nuclei (%)” value [5] was 4.23% and 4.78%, the “Total Cell Count” value [5] was 213 and 209 and the “Population Fragmented Nuclei (%)” value [6] was 9.23% and 2.62%. The “Population Healthy Nuclei (%)” value [6] was 81.54% and 82.97%, the “Population Hoechst High Intensity Objects (%)” value [6] was 0% and the “Population Membrane Permeable-Phenotype (%)” value [6] was 0% and 7.37%. The “Population Mitochondria Different-Phenotype (%)” value [6] was 17.61% and 13.68%, the “Population Mitotic Cells (%)” value [6] was 61.11% and 90.91% and the “Population Normal (%)” value [6] was 100%. The “Population Pyknosed Nuclei (%)” value [6] was 9.23% and 14.41%, the “Population Tubulin-Different-Phenotype (%)” value [6] was 31.45% and 73.68% and the “Total Cell Count” value [6] was 195 and 229.
